Experimental data published in ChEMBL document CHEMBL2401693, “Chromatographic separation of piracetam and its metabolite in a mixture of microsomal preparations, followed by an MS/MS analysis” (Eur J Med Chem, 2013).

Columns and labels:
Liver microsomes [1] = test: Drug metabolism in human liver microsomes assessed as Metabolite M1 formation after 50 mins by UPLC-MS/MS analysis; type: ADME, Microsome
Method in brief: (§1)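 Pooled human liver microsomes (30 donors), 0.5 mg protein/ml, in 50 mM Tris-HCl pH 7.4 with 5 mM MgCl2 and 50 mM piracetam (final 500 µL), triplicate tubes, 37 °C with shaking. After 10-min preincubation, reaction started with 2 mM NADPH. Stopped with cold ethyl acetate at the stated time, then centrifuged, reconstituted in mobile phase and analysed by UPLC-MS/MS.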

Liver microsomes [2] = test: Drug metabolism in human liver microsomes assessed as Metabolite M1 formation after 40 mins by UPLC-MS/MS analysis; type: ADME, Microsome; method in brief: as §1
Liver microsomes [3] = test: Drug metabolism in human liver microsomes assessed as Metabolite M1 formation after 20 mins by UPLC-MS/MS analysis; type: ADME, Microsome; method in brief: as §1
Liver microsomes [4] = test: Drug metabolism in human liver microsomes assessed as Metabolite M1 formation after 30 mins by UPLC-MS/MS analysis; type: ADME, Microsome; details: 0.5 h; method in brief: as §1
Liver microsomes [5] = test: Drug metabolism in human liver microsomes assessed as Metabolite M1 formation after 10 mins by UPLC-MS/MS analysis; type: ADME, Microsome; method in brief: as §1
Liver microsomes [6] = test: Metabolic stability in human liver microsomes assessed as retention time by UPLC-MS/MS analysis; type: ADME, Microsome
Method in brief: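 UPLC on BEH column (1.7 µm) at 30 °C, isocratic acetonitrile/10 mM ammonium acetate pH 5.0 (15:85), 0.3 ml/min, 5 µL injection, PDA 209 nm with Q-TOF ESI positive mode.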

Liver microsomes [7] = test: Metabolic stability in human liver microsomes assessed as compound remaining after 40 mins by UPLC-MS/MS analysis; type: ADME, Microsome
Rattus norvegicus [8] = test: AUC (0 to infinity) in Wistar rat assessed as Metabolite M1 at 50 mg/kg, po; type: ADME, organism-based, Plasma; parameters: dose 50 mg/kg, route oral, time infinity; details: in vivo
Liver microsomes [9] = test: Metabolic stability in human liver microsomes assessed as compound remaining after 30 mins by UPLC-MS/MS analysis; type: ADME, Microsome; details: 0.5 h
Plasma [10] = test: Stability in rat plasma assessed as metabolite M1 at 180 ng/ml after 30 days at -20 degC; type: ADME, cell-free; details: 720 h
Method in brief: (§2)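 M1 spiked into drug-free rat plasma at QC low and high levels, six replicates per level; extracted with ethyl acetate, UPLC-MS/MS. Conditions: bench top room temperature, frozen storage, three freeze–thaw cycles (frozen ≥12 h each), processed samples in autosampler. Stable if accuracy and precision within 15%; reported as % nominal and RSD.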

Rattus norvegicus [11] = test: […] in Wistar rat assessed as Metabolite M1 at 50 mg/kg, po; type: ADME, organism-based; parameters: dose 50 mg/kg, route oral; details: in vivo
Liver microsomes [12] = test: Metabolic stability in human liver microsomes assessed as compound remaining after 50 mins by UPLC-MS/MS analysis; type: ADME, Microsome
Plasma [13] = test: Stability in rat plasma assessed as metabolite M1 at 180 ng/ml after 24 hrs by autosampler analysis; type: ADME, cell-free; method in brief: as §2
Plasma [14] = test: Stability in rat plasma assessed as metabolite M1 at 180 ng/ml during three freeze-thaw cycles; type: ADME, cell-free; method in brief: as §2
Liver microsomes [15] = test: Metabolic stability in human liver microsomes assessed as compound remaining after 20 mins by UPLC-MS/MS analysis; type: ADME, Microsome
Plasma [16] = test: Stability in rat plasma assessed as Metabolite M1at 20 ng/ml after 30 days at -20 degC; type: ADME, cell-free; details: 720 h; method in brief: as §2
Rattus norvegicus [17] = test: Cmax in Wistar rat assessed as Metabolite M1 at 50 mg/kg, po; type: ADME, organism-based; parameters: dose 50 mg/kg, route oral; details: in vivo
Plasma [18] = test: Stability in rat plasma assessed as Metabolite M1at 20 ng/ml after 24 hrs by autosampler analysis; type: ADME, cell-free; method in brief: as §2
Plasma [19] = test: Stability in rat plasma assessed as Metabolite M1at 20 ng/ml after 2 hrs at room temperature; type: ADME, cell-free; method in brief: as §2
Plasma [20] = test: Stability in rat plasma assessed as Metabolite M1at 20 ng/ml during three freeze-thaw cycles; type: ADME, cell-free; method in brief: as §2
Plasma [21] = test: Stability in rat plasma assessed as metabolite M1 at 180 ng/ml after 10 days at -80 degC; type: ADME, cell-free; details: 240 h; method in brief: as §2
Rattus norvegicus [22] = test: Clearance in Wistar rat assessed as Metabolite M1 at 50 mg/kg, po; type: ADME, organism-based; parameters: dose 50 mg/kg, route oral; details: in vivo
Plasma [23] = test: Stability in rat plasma assessed as metabolite M1 at 180 ng/ml after 2 hrs at room temperature; type: ADME, cell-free; method in brief: as §2
Liver microsomes [24] = test: Metabolic stability in human liver microsomes assessed as compound remaining after 10 mins by UPLC-MS/MS analysis; type: ADME, Microsome
Rattus norvegicus [25] = test: Tmax in Wistar rat assessed as Metabolite M1 at 50 mg/kg, po; type: ADME, organism-based; parameters: dose 50 mg/kg, route oral; details: in vivo
Rattus norvegicus [26] = test: AUC (0 to t) in Wistar rat assessed as Metabolite M1 at 50 mg/kg, po; type: ADME, organism-based, Plasma; parameters: dose 50 mg/kg, route oral; details: in vivo
Rattus norvegicus [27] = test: Apparent elimination half life in Wistar rat assessed as Metabolite M1 at 50 mg/kg, po; type: ADME, organism-based; parameters: dose 50 mg/kg, route oral; details: in vivo
Plasma [28] = test: Stability in rat plasma assessed as Metabolite M1at 20 ng/ml after 10 days at -80 degC; type: ADME, cell-free; details: 240 h; method in brief: as §2

`O=C(O)CN1CCCC1=O` gave a Drug metabolism (Liver microsomes [1]) of 13.89 µM, a Drug metabolism (Liver microsomes [2]) of 9.23 µM and a Drug metabolism (Liver microsomes [3]) of 4.79 µM. It also gave a Drug metabolism (Liver microsomes [4]) of 6.45 µM, a Drug metabolism (Liver microsomes [5]) of 2.42 µM and a Retention_time (Liver microsomes [6]) of 2.042 min.

`NC(=O)CN1CCCC1=O` [PIRACETAM] showed a Stability (Liver microsomes [7]) of 40.56 µM, an AUC (Rattus norvegicus [8]) of 939.178 µg·h/mL and a Stability (Liver microsomes [9]) of 43.78 µM. For the same compound, the Drug metabolism (Plasma [10]) was 179.123 ng/mL, the MRT (Rattus norvegicus [11]) was 5.542 h and the Stability (Liver microsomes [12]) was 36.22 µM. It also gave a Drug metabolism (Plasma [13]) of 178.753 ng/mL, a Drug metabolism (Plasma [14]) of 178.42 ng/mL and a Stability (Liver microsomes [15]) of 45.66 µM. For the same compound, the Drug metabolism (Plasma [16]) was 18.787 ng/mL, the Cmax (Rattus norvegicus [17]) was 0.15539 µg/mL and the Drug metabolism (Plasma [18]) was 19.043 ng/mL. It also gave a Drug metabolism (Plasma [19]) of 19.347 ng/mL, a Drug metabolism (Plasma [20]) of 18.88 ng/mL and a Drug metabolism (Plasma [21]) of 179.13 ng/mL. The CL (Rattus norvegicus [22]) was 53.238 L/h/kg, the Drug metabolism (Plasma [23]) was 178.883 ng/mL and the Stability (Liver microsomes [24]) was 47.56 µM. The Tmax (Rattus norvegicus [25]) was 1 h, the AUCt (Rattus norvegicus [26]) was 928.445 µg·h/mL and the Retention_time (Liver microsomes [6]) was 2.726 min. The “betat1/2(app)” value (Rattus norvegicus [27]) was 3.652 h and the Drug metabolism (Plasma [28]) was 18.853 ng/mL.
